Data taken from the M2OR odorant receptor database.

How the values were obtained:
Conditions in all cases: stereoisomer not certain
[1] = target: OR10Q1 (Homo sapiens) (UniProt Q8NGQ4)
Procedure, shortened: (§1)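 Each receptor–molecule pair is labelled responsive or non-responsive (inactive) according to whether the original authors judged the measured signal statistically different from baseline. The data were taken from the main text and supplementary material of published papers and checked for typos and inconsistencies. Assay methods differed by source, with transient luciferase assays in mammalian cell lines being common.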

[2] = target: OR10R2 (Homo sapiens) (UniProt Q8NGX6)
Procedure, shortened: as §1

[3] = target: OR10T2 (Homo sapiens) (UniProt Q8NGX3)
Procedure, shortened: as §1

[4] = target: OR10V1 (Homo sapiens) (UniProt Q8NGI7)
Procedure, shortened: as §1

[5] = target: OR10W1 (Homo sapiens) (UniProt Q8NGF6)
Procedure, shortened: as §1

[6] = target: OR10X1 (Homo sapiens) (UniProt Q8NGY0)
Procedure, shortened: as §1

[7] = target: OR10Z1 (Homo sapiens) (UniProt Q8NGY1)
Procedure, shortened: as §1

[8] = target: OR11A1 (Homo sapiens) (UniProt Q9GZK7)
Procedure, shortened: as §1

[9] = target: OR11G2 (Homo sapiens) (UniProt Q8NGC1)
Procedure, shortened: as §1

Measured: odorant receptor agonist call;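 further: active if original authors judged signal statistically different from baseline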

OR10Q1 (Homo sapiens), sequence (Q8NGQ4 whole entry): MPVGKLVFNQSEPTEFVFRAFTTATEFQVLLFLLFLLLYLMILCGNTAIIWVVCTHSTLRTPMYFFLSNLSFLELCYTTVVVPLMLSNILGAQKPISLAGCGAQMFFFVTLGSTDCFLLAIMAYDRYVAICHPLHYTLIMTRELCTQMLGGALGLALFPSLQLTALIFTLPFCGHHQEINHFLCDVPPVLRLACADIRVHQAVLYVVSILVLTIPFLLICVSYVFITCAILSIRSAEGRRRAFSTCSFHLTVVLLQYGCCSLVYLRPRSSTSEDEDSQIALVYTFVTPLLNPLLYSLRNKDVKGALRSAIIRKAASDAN
OR11G2 (Homo sapiens), sequence (Q8NGC1 whole entry): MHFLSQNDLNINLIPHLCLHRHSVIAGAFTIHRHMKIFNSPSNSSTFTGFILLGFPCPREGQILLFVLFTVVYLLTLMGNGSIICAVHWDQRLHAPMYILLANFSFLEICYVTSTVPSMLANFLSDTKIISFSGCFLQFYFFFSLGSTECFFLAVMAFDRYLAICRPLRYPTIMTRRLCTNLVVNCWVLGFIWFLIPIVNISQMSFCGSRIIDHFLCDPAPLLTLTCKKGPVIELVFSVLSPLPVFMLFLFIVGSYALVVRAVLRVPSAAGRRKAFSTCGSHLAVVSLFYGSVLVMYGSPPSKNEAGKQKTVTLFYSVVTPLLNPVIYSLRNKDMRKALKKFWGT
OR10Z1 (Homo sapiens), sequence (Q8NGY1 whole entry): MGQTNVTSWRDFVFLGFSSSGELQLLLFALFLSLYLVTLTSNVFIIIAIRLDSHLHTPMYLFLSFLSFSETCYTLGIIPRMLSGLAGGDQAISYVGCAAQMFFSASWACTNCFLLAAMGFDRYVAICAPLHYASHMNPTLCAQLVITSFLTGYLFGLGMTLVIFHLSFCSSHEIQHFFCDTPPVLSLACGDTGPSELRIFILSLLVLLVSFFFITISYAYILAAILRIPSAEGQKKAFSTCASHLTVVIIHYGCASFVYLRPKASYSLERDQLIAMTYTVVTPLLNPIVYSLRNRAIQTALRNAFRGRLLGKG
OR10W1 (Homo sapiens), sequence (Q8NGF6 whole entry): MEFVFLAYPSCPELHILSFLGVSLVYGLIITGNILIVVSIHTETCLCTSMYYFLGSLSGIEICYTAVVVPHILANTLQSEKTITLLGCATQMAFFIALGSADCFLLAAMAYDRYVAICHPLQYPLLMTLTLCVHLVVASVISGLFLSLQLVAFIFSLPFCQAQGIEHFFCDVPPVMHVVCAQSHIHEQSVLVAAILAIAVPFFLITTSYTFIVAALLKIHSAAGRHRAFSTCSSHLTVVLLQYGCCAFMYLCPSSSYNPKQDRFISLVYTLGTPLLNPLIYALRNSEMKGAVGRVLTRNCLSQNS
OR10T2 (Homo sapiens), sequence (Q8NGX3 whole entry): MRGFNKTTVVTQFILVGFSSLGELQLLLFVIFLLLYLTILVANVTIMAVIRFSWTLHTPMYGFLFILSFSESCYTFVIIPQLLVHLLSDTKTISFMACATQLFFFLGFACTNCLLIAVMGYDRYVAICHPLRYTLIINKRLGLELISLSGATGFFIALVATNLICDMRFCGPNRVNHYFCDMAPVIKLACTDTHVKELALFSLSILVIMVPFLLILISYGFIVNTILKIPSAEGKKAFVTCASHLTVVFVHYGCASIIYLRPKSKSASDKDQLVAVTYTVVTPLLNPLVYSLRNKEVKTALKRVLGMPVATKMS
OR11A1 (Homo sapiens), sequence (Q9GZK7 whole entry): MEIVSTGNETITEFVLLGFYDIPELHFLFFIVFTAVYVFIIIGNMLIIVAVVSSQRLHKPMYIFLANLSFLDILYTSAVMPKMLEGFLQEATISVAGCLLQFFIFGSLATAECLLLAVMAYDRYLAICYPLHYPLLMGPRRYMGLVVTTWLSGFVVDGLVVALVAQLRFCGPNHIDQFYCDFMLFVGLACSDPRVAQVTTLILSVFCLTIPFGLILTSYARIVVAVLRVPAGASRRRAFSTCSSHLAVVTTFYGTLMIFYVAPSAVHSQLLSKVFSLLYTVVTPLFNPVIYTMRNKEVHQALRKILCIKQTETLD
OR10R2 (Homo sapiens), sequence (Q8NGX6 whole entry): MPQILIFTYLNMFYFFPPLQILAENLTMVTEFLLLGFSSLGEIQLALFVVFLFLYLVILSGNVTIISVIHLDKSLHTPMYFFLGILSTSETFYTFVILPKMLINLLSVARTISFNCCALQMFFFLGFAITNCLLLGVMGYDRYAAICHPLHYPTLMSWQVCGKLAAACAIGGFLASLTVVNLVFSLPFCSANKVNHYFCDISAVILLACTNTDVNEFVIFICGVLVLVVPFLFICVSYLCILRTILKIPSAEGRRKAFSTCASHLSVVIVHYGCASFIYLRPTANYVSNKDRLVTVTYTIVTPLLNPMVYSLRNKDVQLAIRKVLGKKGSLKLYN
OR10V1 (Homo sapiens), sequence (Q8NGI7 whole entry): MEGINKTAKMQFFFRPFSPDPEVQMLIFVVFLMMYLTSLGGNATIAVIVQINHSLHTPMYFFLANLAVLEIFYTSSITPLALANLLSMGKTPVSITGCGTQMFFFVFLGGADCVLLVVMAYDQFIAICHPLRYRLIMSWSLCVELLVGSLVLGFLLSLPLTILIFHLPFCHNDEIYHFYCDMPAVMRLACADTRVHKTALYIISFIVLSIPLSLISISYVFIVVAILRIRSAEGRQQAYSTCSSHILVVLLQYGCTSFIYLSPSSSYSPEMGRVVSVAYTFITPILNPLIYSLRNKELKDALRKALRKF
OR10X1 (Homo sapiens), sequence (Q8NGY0 whole entry): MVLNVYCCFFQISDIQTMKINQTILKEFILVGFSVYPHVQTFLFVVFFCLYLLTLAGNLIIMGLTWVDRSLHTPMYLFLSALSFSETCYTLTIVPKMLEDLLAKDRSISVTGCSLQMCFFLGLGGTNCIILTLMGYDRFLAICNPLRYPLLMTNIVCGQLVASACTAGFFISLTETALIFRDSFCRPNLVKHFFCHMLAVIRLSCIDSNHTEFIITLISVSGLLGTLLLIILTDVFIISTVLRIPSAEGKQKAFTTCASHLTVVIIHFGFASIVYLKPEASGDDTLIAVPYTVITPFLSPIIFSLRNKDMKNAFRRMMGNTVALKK

Cc1c([N+](=O)[O-])c(C)c([N+](=O)[O-])c(C(C)(C)C)c1[N+](=O)[O-]
inactive: all assays above

C=CCOC(=O)Cc1ccccc1
inactive: all assays above
